Data on seven compounds can be found in ChEMBL document CHEMBL1121813, “Dihydrochalcone sweeteners. A study of the atypical temporal phenomena” (1981).

For assay [1], the species on record is Homo sapiens. Nature of the assay: Sweet / Bitter character at a concentration of 252 ppm (mean value); 6/94. It is filed as functional.
The species named for assay [2] is Homo sapiens. As to the kind of experiment: Bitter character at a concentration of 252 ppm (mean value). It is filed as functional. In outline: (§1)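 Trained human panel tasted aqueous solutions. Each judge reported whether there was an aftertaste and its character (sweet, bitter or bitter-sweet). The value is the percentage of judgments reporting a bitter aftertaste.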

For assay [3], the species on record is Homo sapiens. Nature of the assay: Sweet character at a concentration of 252 ppm (mean value). It is filed as functional. In outline:
(§2)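 Trained human sensory panel (Swartz method) tasted dilute aqueous solutions of the compounds, which had to be ≥95 weight percent pure and free of mutagenicity and toxicity. Taste character is reported as the mean value with 2S_m limits. Data deviating excessively at the 95% confidence level were rejected by the t-value method.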

The species entered for assay [4] is Homo sapiens. Nature of the assay: Intensity calculated on a weight basis relative to an 85500 ppm sucrose solution at a concentration of 252 ppm (mean value). It is filed as functional. In outline: (§3)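 Trained human panel tasted aqueous solutions of purity-checked (≥95 weight percent) compounds cleared for mutagenicity and mouse oral toxicity. Weight-basis intensity I_w = perceived intensity × (85500 ppm sucrose / compound concentration in ppm). The mean is reported with 2S_m limits; data deviating excessively at 95% confidence were rejected by the t-value method.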

For assay [5], the species on record is Homo sapiens. As to the kind of experiment: Salty character at a concentration of 252 ppm (mean value). The format is functional. In outline: as §2
The species named for assay [6] is Homo sapiens. As to the kind of experiment: Intensity calculated on a molar basis relative to a 0.25 M sucrose solution at a concentration of 252 ppm (mean value). It is filed as functional. In outline: (§4)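 Trained human judges tasted aqueous solutions of the test compound; compounds were first required to be ≥95 weight percent pure and free of mutagenicity (five Salmonella typhimurium strains, ± microsomal activation) and of single oral dose mouse toxicity. Molar intensity I_m = perceived intensity × (0.25 M sucrose / compound molar concentration). The mean is reported with 2S_m limits; outliers were rejected at 95% confidence by t-value.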

For assay [7], the species on record is Homo sapiens. As to the kind of experiment: Experimentally determined perceived intensity of compound at a concentration of 252 ppm (mean value). It is filed as functional. In outline:
(§5)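 Trained human sensory panel of judges tasted aqueous solutions of the compound. Samples had to be ≥95 weight % pure (HPLC, proton titration, Karl Fischer), non-mutagenic in five Salmonella typhimurium strains with and without microsomal activation, and non-toxic in a single-oral-dose mouse test. Perceived intensity (Ip) was read from time–intensity curves at 4- or 6-s intervals and averaged. Outliers at the 95% level were rejected by t-value. Values reported as mean (2Sm).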

The species named for assay [8] is Homo sapiens. As to the kind of experiment: Sour character at a concentration of 252 ppm (mean value). The format is functional. In outline: as §2
Assay [9] is filed under the species Homo sapiens. Nature of the assay: Number of taste judgments per compound. It is filed as functional.
Assay [10] is filed under the species Homo sapiens. Nature of the assay: Other taste character at a concentration of 252 ppm (mean value). It is filed as functional. In outline:
as §2

The species named for assay [11] is Homo sapiens. Nature of the assay: Percentage of judgments reporting an aftertaste at a concentration of 252 ppm and character thereof. The format is functional. In outline:
(§6)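 Trained judges tasted aqueous solutions of the compounds, which had to be ≥95 weight percent pure and to have passed mutagenicity and single oral dose toxicity screening. The value is the percentage of panel judgments reporting an aftertaste. Where given, its character is recorded as sweet, bitter or bitter-sweet.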

The species entered for assay [12] is Homo sapiens. As to the kind of experiment: Percentage of judgments reporting an aftertaste at a concentration of 2000 ppm and character thereof. The format is functional. In outline:
as §6

For assay [13], the species on record is Homo sapiens. Nature of the assay: Experimentally determined perceived intensity of compound at a concentration of 2000 ppm (mean value). The format is functional. In outline:
as §5

The species entered for assay [14] is Homo sapiens. Nature of the assay: Sweet / Bitter character at a concentration of 90 ppm (mean value); 91/9.
The species named for assay [15] is Homo sapiens. Nature of the assay: Other taste character at a concentration of 90 ppm (mean value). It is filed as functional. In outline: as §2
The species named for assay [16] is Homo sapiens. Nature of the assay: Sour character at a concentration of 90 ppm (mean value). It is filed as functional.
Assay [17] is filed under the species Homo sapiens. Nature of the assay: Sweet character at a concentration of 90 ppm (mean value). It is filed as functional.
The species entered for assay [18] is Homo sapiens. As to the kind of experiment: Experimentally determined perceived intensity of compound at a concentration of 90 ppm (mean value). It is filed as functional. In outline:
as §5

Assay [19] is filed under the species Homo sapiens. As to the kind of experiment: Bitter character at a concentration of 90 ppm (mean value). It is filed as functional. In outline: as §1
The species entered for assay [20] is Homo sapiens. Nature of the assay: Salty character at a concentration of 90 ppm (mean value). The format is functional.
For assay [21], the species on record is Homo sapiens. Nature of the assay: Percentage of judgments reporting an aftertaste at a concentration of 90 ppm and character thereof. It is filed as functional.
Assay [22] is filed under the species Homo sapiens. As to the kind of experiment: Intensity calculated on a molar basis relative to a 0.25 M sucrose solution at a concentration of 90 ppm (mean value). It is filed as functional. In outline: as §4
For assay [23], the species on record is Homo sapiens. As to the kind of experiment: Intensity calculated on a weight basis relative to an 85500 ppm sucrose solution at a concentration of 90 ppm (mean value). The format is functional. In outline: as §3
For assay [24], the species on record is Homo sapiens. Nature of the assay: Bitter character at a concentration of 1090 ppm (mean value). It is filed as functional. In outline: as §1
For assay [25], the species on record is Homo sapiens. Nature of the assay: Intensity calculated on a weight basis relative to an 85500 ppm sucrose solution at a concentration of 1090 ppm (mean value). The format is functional. In outline:
as §3

Assay [26] is filed under the species Homo sapiens. As to the kind of experiment: Sweet character at a concentration of 1090 ppm (mean value). It is filed as functional.
Assay [27] is filed under the species Homo sapiens. As to the kind of experiment: Salty character at a concentration of 1090 ppm (mean value). It is filed as functional.
Assay [28] is filed under the species Homo sapiens. Nature of the assay: Sweet / Bitter character at a concentration of 1090 ppm (mean value). It is filed as functional.
For assay [29], the species on record is Homo sapiens. As to the kind of experiment: Other taste character at a concentration of 1090 ppm (mean value). The format is functional. In outline:
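Trained human panel tasted aqueous solutions of each compound. Aftertaste is scored as the percentage of judgments reporting one, with its character coded sweet (s), bitter (b) or bitter-sweet (bs).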

The species entered for assay [30] is Homo sapiens. Nature of the assay: Intensity calculated on a molar basis relative to a 0.25 M sucrose solution at a concentration of 1090 ppm (mean value). It is filed as functional. In outline:
as §4

The species entered for assay [31] is Homo sapiens. As to the kind of experiment: Sour character at a concentration of 1090 ppm (mean value). The format is functional.
The species named for assay [32] is Homo sapiens. As to the kind of experiment: Experimentally determined perceived intensity of compound at a concentration of 1090 ppm (mean value). The format is functional. In outline:
as §5

For assay [33], the species on record is Homo sapiens. As to the kind of experiment: Percentage of judgments reporting an aftertaste at a concentration of 1090 ppm. It is filed as functional. In outline: as §6
For assay [34], the species on record is Homo sapiens. As to the kind of experiment: Experimentally determined perceived intensity of compound at a concentration of 690 ppm (mean value). The format is functional. In outline:
as §5

Assay [35] is filed under the species Homo sapiens. Nature of the assay: Other taste character at a concentration of 250 ppm (mean value). It is filed as functional. In outline: as §2
The species named for assay [36] is Homo sapiens. Nature of the assay: Sweet / Bitter character at a concentration of 250 ppm (mean value); 69/31. The format is functional.
The species entered for assay [37] is Homo sapiens. Nature of the assay: Salty character at a concentration of 250 ppm (mean value). It is filed as functional. In outline: as §2
For assay [38], the species on record is Homo sapiens. As to the kind of experiment: Sour character at a concentration of 250 ppm (mean value). It is filed as functional. In outline: as §2
The species named for assay [39] is Homo sapiens. As to the kind of experiment: Sweet character at a concentration of 250 ppm (mean value). The format is functional. In outline: as §2
Assay [40] is filed under the species Homo sapiens. Nature of the assay: Bitter character at a concentration of 250 ppm (mean value). The format is functional. In outline: as §1
The species named for assay [41] is Homo sapiens. Nature of the assay: Intensity calculated on a weight basis relative to an 85500 ppm sucrose solution at a concentration of 250 ppm (mean value). The format is functional. In outline: as §3
For assay [42], the species on record is Homo sapiens. As to the kind of experiment: Percentage of judgments reporting an aftertaste at a concentration of 250 ppm and character thereof. The format is functional. In outline: as §6
The species named for assay [43] is Homo sapiens. Nature of the assay: Experimentally determined perceived intensity of compound at a concentration of 250 ppm (mean value). The format is functional. In outline:
as §5

Assay [44] is filed under the species Homo sapiens. Nature of the assay: Intensity calculated on a molar basis relative to a 0.25 M sucrose solution at a concentration of 250 ppm (mean value). The format is functional. In outline: as §4

On to `COc1ccc(CCC(=O)c2c(O)cc(OCC(=O)[O-])cc2O)cc1N.[Na+]`, for which the Taste character came out at 6 in the assay filed under Homo sapiens [1]; 79 in the assay filed under Homo sapiens [2]; 5 in the assay listed under Homo sapiens [3]; 1 in the assay listed under Homo sapiens [5]; 0 in the assay filed under Homo sapiens [8]; 15 in the assay filed under Homo sapiens [10]. Also, the IW in the assay listed under Homo sapiens [4] was 200. Moreover, the IM in the assay filed under Homo sapiens [6] is 230. In addition, in the assay filed under Homo sapiens [7], the IP came out at 0.08. Besides, the figures for the Judgments in the assay listed under Homo sapiens [9] and in the assay listed under Homo sapiens [11] were 12 and 58, respectively.

For `COc1ccc(CCC(=N)c2c(O)cc(OCC(=O)[O-])cc2O)cc1O.[Na+]`, the Judgments in the assay filed under Homo sapiens [12] was determined as 0; in the assay listed under Homo sapiens [9], 1. The IP in the assay listed under Homo sapiens [13] is 0.

In the case of `COc1ccc(CCC(=O)c2c(O)cc(O)cc2O)cc1O`, the Taste character is on record as 91 in the assay filed under Homo sapiens [14]; 4 in the assay listed under Homo sapiens [15]; 0 in the assay listed under Homo sapiens [16]; 83 in the assay listed under Homo sapiens [17]; 8 in the assay listed under Homo sapiens [19]; 5 in the assay filed under Homo sapiens [20]. This compound came in with an IP in the assay filed under Homo sapiens [18] of 0.89. For the same compound, the Judgments in the assay filed under Homo sapiens [21] came out at 70; in the assay listed under Homo sapiens [9] it was 10. In the assay listed under Homo sapiens [22], the IM is listed as 750. Moreover, the IW in the assay filed under Homo sapiens [23] is on record as 850.

As to `COc1ccc(C2CC(=O)c3c(O)cc(OCCCS(=O)(=O)[O-])cc3O2)cc1O.[K+]` (stereo unspecified), the Taste character in the assay filed under Homo sapiens [24] stood at 25; in the assay listed under Homo sapiens [26], 75; in the assay filed under Homo sapiens [27] it was 0; in the assay listed under Homo sapiens [28], 75; in the assay filed under Homo sapiens [29], 0; in the assay listed under Homo sapiens [31] it was 0. Besides, the IW in the assay listed under Homo sapiens [25] is reported as 40. For the same compound, the IM in the assay filed under Homo sapiens [30] is 50. Besides, the figures for the Judgments in the assay filed under Homo sapiens [9] and in the assay listed under Homo sapiens [33] were 1 and 0, respectively. For the same compound, the IP in the assay listed under Homo sapiens [32] was 0.5.

For the compound `COc1ccc(/C=C/C(=O)c2c(O)cc(OCC(=O)[O-])cc2O)cc1O.[Na+]`, the IP in the assay listed under Homo sapiens [34] worked out at 0. In addition, in the assay filed under Homo sapiens [9], the Judgments is given as 1.

In turn, `COc1ccc(/C=C/C(=O)c2ccc(OCC(=O)[O-])cc2O)cc1O.[Na+]` had an IP in the assay listed under Homo sapiens [13] of 0. In the assay filed under Homo sapiens [9], this compound displayed a Judgments of 1.

With `COc1ccc(CCC(=O)c2c(O)cc(OC(CCCO)C(=O)[O-])cc2O)cc1O.[Na+]` (stereo unspecified), the Taste character in the assay filed under Homo sapiens [35] is on record as 0; in the assay filed under Homo sapiens [36], 69; in the assay filed under Homo sapiens [37], 0; in the assay filed under Homo sapiens [38] it was 0; in the assay filed under Homo sapiens [39], 69; in the assay listed under Homo sapiens [40], 31. Also, the IW in the assay listed under Homo sapiens [41] was 34. Further, the Judgments worked out at 0 in the assay filed under Homo sapiens [42] and 4 in the assay filed under Homo sapiens [9]. In the assay filed under Homo sapiens [43], this compound displayed an IP of 0.1. In the assay listed under Homo sapiens [44], the IM is on record as 43.
